Assay outcomes deposited in PubChem BioAssay by several laboratories.
CASP6 VEID inh: human caspase-6 inhibitors, primary screen, biochemical, VEID-R110 fluorescence, single point, set 2. purified caspase-6, Z-VEID-R110 cleavage fluorescence. inhibition, % at 12.5 µM. hit rate 0.53% among 350,000. AID 686996, 2013;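 active means mean inhibition across replicates at least about 35%, with every replicate also reaching that limit, limit read from the data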;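 further: 0% = median of neutral control wells and 100% = no fluorescence left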
DNMT1 block: human DNMT1 methyltransferase inhibitors, primary screen, biochemical, molecular beacon, fluorescence, HinP1I cleavage, uHTS; AID 588458, 2011; inhibition (reported as % activation of signal), % at 10 µM; DNA (cytosine-5)-methyltransferase 1 (Homo sapiens), P26358; hit rate 0.83% among 360,000; in the data active means inhibition above about 50%
Target sequence (P26358 504-1616 limits assumed): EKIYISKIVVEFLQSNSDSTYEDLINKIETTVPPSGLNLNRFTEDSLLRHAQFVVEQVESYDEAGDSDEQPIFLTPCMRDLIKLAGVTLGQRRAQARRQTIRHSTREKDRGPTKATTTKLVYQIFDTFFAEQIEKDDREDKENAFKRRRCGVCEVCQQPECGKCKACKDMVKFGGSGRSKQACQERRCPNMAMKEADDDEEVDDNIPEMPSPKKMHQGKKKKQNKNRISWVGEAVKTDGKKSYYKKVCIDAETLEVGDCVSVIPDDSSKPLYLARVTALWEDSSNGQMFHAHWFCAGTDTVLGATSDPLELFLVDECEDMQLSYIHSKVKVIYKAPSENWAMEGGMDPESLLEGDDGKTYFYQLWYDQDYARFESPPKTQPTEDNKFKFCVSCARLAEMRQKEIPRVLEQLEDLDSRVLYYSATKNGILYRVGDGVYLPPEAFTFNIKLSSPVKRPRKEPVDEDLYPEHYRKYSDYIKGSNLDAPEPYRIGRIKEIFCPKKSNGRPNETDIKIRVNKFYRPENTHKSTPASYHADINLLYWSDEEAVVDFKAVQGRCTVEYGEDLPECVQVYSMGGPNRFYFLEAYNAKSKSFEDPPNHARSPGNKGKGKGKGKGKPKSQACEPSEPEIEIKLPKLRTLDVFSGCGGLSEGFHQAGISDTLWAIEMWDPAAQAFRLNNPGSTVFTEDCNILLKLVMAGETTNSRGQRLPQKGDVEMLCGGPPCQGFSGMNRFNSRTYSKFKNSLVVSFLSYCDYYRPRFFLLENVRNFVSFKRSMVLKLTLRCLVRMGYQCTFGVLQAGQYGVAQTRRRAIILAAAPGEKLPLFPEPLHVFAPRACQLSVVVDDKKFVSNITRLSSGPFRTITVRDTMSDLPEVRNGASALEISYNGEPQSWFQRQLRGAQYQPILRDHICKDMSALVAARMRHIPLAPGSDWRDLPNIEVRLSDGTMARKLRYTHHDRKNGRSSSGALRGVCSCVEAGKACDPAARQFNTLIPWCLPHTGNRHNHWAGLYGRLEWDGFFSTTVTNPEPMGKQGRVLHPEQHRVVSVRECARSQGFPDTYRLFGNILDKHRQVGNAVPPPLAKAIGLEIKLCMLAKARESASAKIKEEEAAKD
SUMO1 PPI mod: modulators of SUMO1 protein-protein interactions, primary screen, biochemical, uHTS. Small ubiquitin-related modifier 1 (Homo sapiens), P63165. SUMO1 binding to a labelled peptide, TR-FRET, 1 h. inhibition, % at 20 µM. hit rate 0.33% among 360,000. AID 602429, 2012; in the data active means inhibition above about 37%
STEP inh: STEP phosphatase inhibitors, primary screen, biochemical, fluorescence intensity, uHTS; Tyrosine-protein phosphatase non-receptor type 5 (Homo sapiens), P54829; recombinant STEP, OMFP fluorogenic substrate; inhibition, % at 20 µM; hit rate 0.25% among 360,000; AID 588621, 2011;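 active means inhibition at 20 µM, scaled per plate between control wells, above about 37%, limit read from the data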;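 further: 0% = DMSO with enzyme and substrate and 100% = substrate only without enzyme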
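medium = Bis-Tris buffer pH 6.0, 2.5 mM DTT, 0.005% Tween 20 | test system = STEP (striatal-enriched tyrosine phosphatase) enzyme, cell-free | measure = normalized % inhibition | compound dosing = 20 µM, 1% DMSO | also added = 25 µM OMFP | schedule = reaction 20 min, ambient temperature | measured by = fluorescence read at 480 nm ex / 540 nm em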
Scp1 inh: Scp-1 phosphatase inhibitors, primary screen, biochemical, colorimetric, uHTS. Recombinant Scp1, phosphopeptide, malachite green phosphate absorbance. inhibition, % at 20 µM. hit rate 0.88% among 340,000;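 active means inhibition above about 50% at 20 µM, limit read from the data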;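 further: plate controls were DMSO wells with enzyme for no effect and wells lacking enzyme for full effect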
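System: SCP-1 catalytic domain; Reagent: Phospho 17-mer peptide substrate; Doses: one concentration, 20 µM, with 1.0% DMSO; Incubation: 45 min room-temperature reaction, 5 min colour, 30 min stabiliser; Signal: Phosphate-binding colour reagent, absorbance read at 630 nm.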
LMPTP inh: LMPTP phosphatase inhibitors, primary screen, biochemical, fluorescence intensity, uHTS; Low molecular weight phosphotyrosine protein phosphatase (Homo sapiens), P24666; recombinant LMPTP-A, OMFP fluorogenic substrate; inhibition, % at 20 µM; hit rate 0.22% among 360,000; AID 651560, 2012;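 active means compounds that cut the enzyme signal by at least half of the control window in the single-dose screen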;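 further: plate controls were DMSO wells with enzyme plus substrate for no effect and substrate without enzyme for full effect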
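material = LMPTP-A | quantity = 0.625 nM enzyme | reagent = OMFP substrate, 400 µM final | buffer or medium = Bis-Tris pH 6.0, DTT, detergent | detection = endpoint fluorescence intensity from OMFP dephosphorylation | dosing = single 20 µM dose | read-out basis = % inhibition relative to no-enzyme and uninhibited control wells | control set = no-enzyme and uninhibited controls | timing = 50 min at room temperature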
Scp1 confirm: Scp-1 phosphatase inhibitors, retest, confirmation, biochemical, colorimetric, single concentration; shares compounds with Scp1 inh; recombinant SCP-1 catalytic domain, phosphate release, malachite green absorbance; inhibition, % at 20 µM; hit rate 61% among 2,500; AID 540281, 2011;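 further: plate controls were DMSO with enzyme for no effect and buffer wells lacking enzyme for full effect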
MG interference: colorimetric readout interference by compounds, confirmation, artefact control for Scp-1 inhibitor project, biochemical, single concentration; Colorimetric interference counterscreen, malachite green absorbance 630 nm; AID 540313, 2011; shares compounds with Scp1 inh; 2,500 tested, under 10 active; apparent inhibition (interference), % at 20 µM;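 further: compounds added after enzyme reaction finished so only phosphate colour detection is probed; plate controls were DMSO wells with completed Scp-1 reaction for no effect and substrate wells lacking enzyme for full effect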
Scp-1 Tm shift: Scp-1 binding by thermal shift, confirmation, orthogonal assay for Scp-1 inhibitor project, biophysical, differential scanning fluorimetry; AID 540329, 2011; Recombinant SCP1, Sypro Orange thermal shift Tm; shares compounds with Scp1 inh; hit rate 25% among 1,500; thermal shift relative to vanadate control, % at 40 µM;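 active means substances whose mean melting-temperature shift, as a percentage of the reference inhibitor's shift, reaches about 5.3%, limit read from the data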;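 further: 0% = Tm of DMSO wells and 100% = Tm with sodium orthovanadate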
An asterisk follows results filed as active; . = not tested or not shown. Shown are actives, neighbours in structure and some others; about 1.7% of the full set was active somewhere.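 How the source made its calls, unless noted: active means inhibition of at least 30% at 20 µM; inactive means the rest.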

SMILES | CASP6 VEID inh | DNMT1 block | SUMO1 PPI mod | STEP inh | Scp1 inh | LMPTP inh | Scp1 confirm | MG interference | others
O=C(CNS(=O)(=O)c1ccccc1)Nc1ccccc1Br | -11.5 | 1.4 | 2.4 | -3.6 | 50.2* | -0.4 | -16.2 | -17.2
CCOC(=O)[C@H]1[C@H]2COc3ccc(Cl)cc3[C@@H]2N2C(=O)CN(Cc3ccc(OC)cc3)C(=O)[C@@]12C | 1.0 | -7.8 | 4.0 | -2.4 | -11.4 | -0.3 | . | .
CCN(CC)S(=O)(=O)c1ccc(O)c(C(=O)OCC(=O)N2CCCC2)c1 | 4.8 | 4.2 | 2.5 | 4.6 | 52.7* | -1.1 | -7.5 | -11.2
CCOc1cc(C2C3=C(CC(C)(C)CC3=O)N(CCOC)C3=C2C(=O)CC(C)(C)C3)ccc1OC | 0.0 | 0.2 | -2.2 | -0.6 | 54.3* | -1.2 | -1.9 | -5.7
CSCCC(NC(=O)c1cccc([N+](=O)[O-])c1)c1nc2ccccc2[nH]1 (stereo unspecified) | -0.8 | -6.2 | -28.0 | -0.5 | -9.3 | -0.2 | . | .
COc1ccccc1CN1CC(C(=O)NCc2cc(C(C)C)no2)CCC1=O (stereo unspecified) | 2.0 | 0.8 | 5.0 | -3.8 | 69.8* | -1.0 | -7.8 | -9.6
O=C(N/N=C/c1cccc(Br)c1)c1ccc(Br)cc1 | 0.9 | 27.9 | -3.5 | 20.8 | 103.7* | 59.7* | 75.8* | -12.6 | Scp-1 Tm shift=-6.8
O=C(COC(=O)CNC(=O)c1ccccc1)NCc1ccc2c(c1)OCO2 | 1.8 | -1.1 | 3.9 | -1.0 | 67.3* | 0.2 | -16.2 | -18.9
CCC(=O)N(C)C[C@@H]1Oc2cc(-c3ccc(C)cc3)ccc2S(=O)(=O)N([C@H](C)CO)C[C@@H]1C | 0.4 | . | . | . | . | . | . | .
CCOc1ccccc1NC(=O)CCS(=O)(=O)c1ccc(Br)cc1 | 70.6* | 104.6* | 56.6* | 38.9 | 92.2* | 1.2 | 66.9* | -16.2 | Scp-1 Tm shift=-16.0
Cc1nc2ccc(C(=O)O)cc2c2c1CC(C)S2 (stereo unspecified) | . | 54.3* | 16.0 | 6.9 | 79.1* | -0.1 | 60.7* | -9.5 | Scp-1 Tm shift=4.2
O=C(NCCNCc1ccccc1)c1ccco1 | 63.5* | 67.6* | -7.4 | 10.1 | 69.8* | 22.1 | 49.5* | -18.4 | Scp-1 Tm shift=9.6*
O=C(C[C@H]1C/C=C\C[C@@H](Cc2ccc(F)cc2)C(=O)O[C@@H](c2ccccc2)CNC1=O)N[C@@H](CO)Cc1ccccc1 | 4.5 | 37.3 | 6.3 | 0.1 | -2.3 | -0.2 | . | .
O=C(CSc1nc2ccccc2c(=O)n1Cc1ccco1)NCc1ccco1 | . | 32.3 | 11.3 | 2.7 | 74.4* | 0.9 | 74.2* | -3.2 | Scp-1 Tm shift=-3.5
O=C(CCNS(=O)(=O)c1ccccc1F)N1CCN(C(c2ccccc2)c2ccccc2)CC1 | 0.5 | -7.7 | 2.6 | -1.2 | -5.7 | 0.1 | . | .
COc1cc(NC(=O)COc2ccc(Cl)cc2)ccc1-c1cc2ccccc2oc1=O | -2.2 | 2.8 | -2.1 | 0.9 | -10.1 | 3.6 | . | .
CCc1ccc(NC(=O)CS(=O)CC(=O)Nc2ccc(F)cc2F)cc1 (stereo unspecified) | . | 11.5 | -3.4 | 10.0 | 93.7* | 6.2 | 89.0* | -4.3 | Scp-1 Tm shift=-20.7
Cc1ccc2nc(Cl)c(C3CC(c4cccs4)=NN3C(=O)CCCC(=O)O)cc2c1 (stereo unspecified) | 0.1 | -0.5 | -10.2 | 25.4 | 96.1* | 1.3 | 85.0* | -11.2 | Scp-1 Tm shift=-13.2
CCCN(C)C[C@@H]1Oc2ncc(C#CC3CCCCC3)cc2C(=O)N([C@@H](C)CO)C[C@H]1C | 14.5 | . | . | . | . | . | . | .
COc1ccc(-c2n[nH]c3c2CN(C(=O)c2ccccc2)CC3)cc1 | 0.3 | 0.3 | 3.3 | 3.5 | -3.4 | -0.9 | . | .
CCOC(=O)/C=C1\CC(C(=O)OCC)Oc2ccccc21 (stereo unspecified) | -0.1 | 4.4 | -6.8 | -1.8 | 1.3 | -1.7 | . | .
CCOc1ccc(C(=O)NCCn2cc(SCC(=O)Nc3cc(C)on3)c3ccccc32)cc1 | . | -8.3 | 7.0 | -3.4 | -7.2 | -1.5 | . | .
O=C(N/N=C/c1cc([N+](=O)[O-])ccc1O)c1ccc2c(c1)OCCO2 | 0.2 | -3.0 | -12.4 | 5.8 | 63.9* | 4.3 | 48.2* | -5.7 | Scp-1 Tm shift=-2.9
O=C(Nc1cccc([N+](=O)[O-])c1)Nc1cccc([N+](=O)[O-])c1 | -1.4 | 5.5 | -12.0 | 2.9 | 69.3* | 10.5 | 66.0* | -20.8 | Scp-1 Tm shift=17.4*
N#C/C(=C\c1ccc(OCc2ccc(Br)cc2)cc1)C(=O)Nc1cccc(C(=O)O)c1 | 6.2 | 27.6 | 57.5* | 41.1* | 56.9* | 34.0 | 59.5* | -13.9 | Scp-1 Tm shift=-2.1
SMILES | CASP6 VEID inh | DNMT1 block | SUMO1 PPI mod | STEP inh | Scp1 inh | LMPTP inh | Scp1 confirm | MG interference | others
COc1ccccc1CNC(=O)C1(c2ccc(Cl)cc2)CC1 | 1.9 | 8.6 | 0.5 | -2.1 | -3.2 | -0.9 | . | .
O=C(O)C(F)=C(c1ccccc1)c1ccccc1 | -0.7 | 1.2 | 4.0 | 1.7 | 52.0* | -3.0 | -10.5 | -6.8
Cc1cccc(C)c1NC(=O)CN1C(=O)S/C(=C\c2cccn2-c2cccc(C(=O)O)c2)C1=O | . | 23.0 | -15.5 | 18.2 | 57.8* | 0.2 | 81.0* | -13.4 | Scp-1 Tm shift=6.6*
COC(=O)c1sc(N2C(=O)C(O)=C(C(=O)c3ccc(C)o3)C2c2cccs2)nc1C (stereo unspecified) | -7.5 | 0.2 | -6.2 | 7.8 | -1.8 | 11.2 | . | .
Cc1cc(C)c2nc(C)cc(N/N=C/c3ccc(O)cc3)c2c1 | 9.8 | 61.9* | 30.2 | 4.5 | -4.5 | 69.1* | . | .
CC(Sc1nc2ccc(Br)cc2[nH]1)C(=O)O (stereo unspecified) | . | 5.4 | 3.1 | 0.9 | -6.5 | -1.3 | . | .
CC(C)CC#Cc1ccc([C@H]2[C@H](CO)N3C(=O)CN(C(=O)NC4CCCCC4)C[C@@H]23)cc1 | 3.1 | . | . | . | . | . | . | .
C[C@H](CO)N1C[C@H](C)[C@@H](CN(C)CC2CCOCC2)Oc2cc(C#Cc3ccccc3F)ccc2S1(=O)=O | -4.1 | -13.9 | 0.6 | -1.4 | . | 0.1 | . | .
CCCCN(C)C(=O)CCCCn1c(=O)[nH]c2cc(OCC)c(OCC)cc2c1=O | . | -2.1 | -0.5 | 3.0 | -6.0 | -1.3 | . | .
CCNC(=S)N/N=C1\C(=O)c2cccc3cccc1c23 | . | -3.8 | -9.9 | -0.8 | -11.7 | 0.8 | . | .
